The test system of data set [1] is T-24. Briefly: Up-regulation of MLKL expression in human T24 cells at 2.5 to 7.5 uM measured by ELISA assay. In kind it is functional, cell-based. The conditions noted are these: dose 2.5-7.5 µM. In outline:
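T24 cells pretreated, collected, diluted in PBS, counted and stored overnight at −20 °C. After membrane disruption, lysates centrifuged at 5000 × g for 5 min (4 °C). RIPK1, RIPK3 and MLKL levels then measured with ELISA kits.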

Data set [2] is described as follows: Tmax in Sprague-Dawley rat at 12 mg/kg, IG measured HPLC analysis. In kind it is ADME, organism-based. The settings on record: in vivo, po. In a few lines:
(§1)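 Fasted (12 h) male-unspecified Sprague-Dawley rats (250 ± 20 g), n = 6 per group. Single intragastric dose of suspension (2 mg mL−1 in Tween 80/0.9% NaCl 1.5:5 v/v). Orbital blood drawn at 0.5–48 h and plasma assayed by reversed-phase C18 HPLC-UV. One-compartment fit, weight 1.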

Data set [3] in a line: Absorption rate constant in Sprague-Dawley rat at 6 mg/kg, IG measured HPLC analysis. The settings on record: in vivo, po. The class given is ADME, organism-based.
Data set [4] concerns T-24. Nature of the data set: Up-regulation of RIPK1 mRNA expression in human T24 cells at 7.5 to 12.5 uM measured by RT-PCR analysis. In kind it is functional, cell-based. The settings on record: dose 7.5-12.5 µM. In a few lines:
(§2)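 Total T24 RNA extracted with TRIzol. RT-PCR normalized to GAPDH, relative expression by 2−ΔΔCt versus control. Incubation 16 h for RIPK1/RIPK3/MLKL. At least three independent experiments, each in triplicate.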

The subject of data set [5] is T-24. Briefly: Down-regulation of RIPK1 expression in human T24 cells at 7.5 to 10 uM measured in presence of 60 uM Nec-1 after 16 hrs by Western blot analysis. In kind it is functional, cell-based. The settings on record: dose 7.5-10 µM. In outline:
(§3)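 T24 cells co-incubated 16 h with or without Nec-1 (60 μM). Lysates quantified by BCA, 40 μg protein resolved by SDS-PAGE, transferred to PVDF, probed with primary and peroxidase-conjugated secondary antibodies, detected by ECL. Band gray values normalized to β-actin loading control.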

Data set [6] relates to T-24. Briefly: Up-regulation of MLKL expression in human T24 cells at 7.5 to 10 uM measured after 16 hrs by Western blot analysis. The class given is functional, cell-based. The settings on record: dose 7.5-10 µM.
Data set [7] deals with T-24. Nature of the data set: Induction of apoptosis in human T24 cells assessed as apoptotic cells at 2.5 uM measured after 10 hrs by Annexin-V/FITC and propidium iodide staining based flow cytometry analysis. The class given is functional. In a few lines: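 T24 cells in 60 mm dishes treated 10 h at 37 °C, collected, PBS-washed, resuspended in binding buffer, stained with Annexin V-FITC and PI for 15 min at room temperature in the dark. At least 1 × 10^4 events per sample by flow cytometry; apoptotic cells = early (Annexin+/PI−) plus late (Annexin+/PI+). Triplicate experiments.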

The subject of data set [8] is T-24. Nature of the data set: Up-regulation of p-RIPK1 expression in human T24 cells at 7.5 to 10 uM measured after 16 hrs by Western blot analysis. The class given is functional, cell-based. The settings on record: dose 7.5-10 µM.
Data set [9] deals with T-24. Briefly: Down-regulation of p-MLKL expression in human T24 cells at 7.5 to 10 uM measured in presence of 60 uM Nec-1 after 16 hrs by Western blot analysis. In kind it is functional, cell-based. The settings on record: dose 7.5-10 µM. In outline:
as §3

Data set [10] concerns T-24. Briefly: Antiproliferative activity against human T24 cells measured after 24 hrs by MTT assay. The class given is functional, cell-based. The conditions noted are these: T-24, 24 h. In outline:
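Cells seeded 5 × 10^3 per well, grown overnight at 37 °C, then exposed to compound at final 1–40 μM (1, 2.5, 5, 7.5, 10, 12.5, 15, 20, 30, 40 μM) for the stated period. MTT added, 4 h at 37 °C, formazan dissolved in DMSO, absorbance read. IC50 = concentration killing 50% of cells relative to untreated control; mean ± S.D. of four independent experiments.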

Data set [11] has as its system T-24. Nature of the data set: Up-regulation of RIPK3 mRNA expression in human T24 cells at 7.5 to 12.5 uM measured by RT-PCR analysis. The settings on record: dose 7.5-12.5 µM. The class given is functional, cell-based. In a few lines: as §2
Data set [12] concerns T-24. Nature of the data set: Induction of necroptosis in human T24 cells assessed as viable cells at 10 uM and measured by trypan blue exclusion assay. In kind it is functional. The conditions noted are these: read-out: Activity. In outline: (§4)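 T24 cells (2 × 10^5/well) exposed for 16 h with or without Nec-1 (60 μM), then stained with trypan blue. Viable and dead cells counted. Result given as % viable cells relative to untreated control.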

The subject of data set [13] is T-24. Nature of the data set: Induction of necroptosis in human T24 cells assessed as viable cells at 12.5 uM and measured by trypan blue exclusion assay. In kind it is functional. The settings on record: read-out: Activity. In a few lines: as §4
The nature of data set [14]: Selectivity index, ratio IC50 for antiproliferative activity against human HCV-29 cells over IC50 for antiproliferative activity against human T24 cells. The class given is toxicity, cell-based. The conditions noted are these: HCV-29 cells versus T24 cells. In a few lines:
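MTT assay, 48 h exposure at final 1–40 μM in T24 and normal bladder epithelial HCV29 cells (5 × 10^3/well, seeded overnight, 37 °C). MTT added for 4 h and formazan dissolved in DMSO. IC50 taken relative to untreated control, four parallel samples. SI = IC50(HCV29)/IC50(T24).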

In data set [15] the test system is T-24. Briefly: Induction of apoptosis in human T24 cells assessed as decrease in Bcl-2 expression at 5 to 7.5 uM measured by Western blot analysis. The class given is functional, cell-based. The settings on record: dose 5-7.5 µM. In a few lines: (§5)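 Apoptosis-related proteins measured by Western blot in T24 lysates: 40 μg protein per lane by SDS-PAGE, PVDF transfer, primary and peroxidase-linked secondary antibodies, ECL detection, densitometry of gray values with β-actin as loading control.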

Data set [16] concerns T-24. Nature of the data set: Down-regulation of p-RIPK3 expression in human T24 cells at 7.5 to 10 uM measured in presence of 60 uM Nec-1 after 16 hrs by Western blot analysis. The class given is functional, cell-based. The settings on record: dose 7.5-10 µM. In outline: as §3
The test system of data set [17] is T-24. Nature of the data set: Up-regulation of p-MLKL expression in human T24 cells at 7.5 to 10 uM measured after 16 hrs by Western blot analysis. The class given is functional, cell-based. The settings on record: dose 7.5-10 µM.
Data set [18] relates to T-24. Briefly: Induction of apoptosis in human T24 cells assessed as increase in cleaved caspase-3 expression at 0 to 5 uM measured by Western blot analysis. In kind it is functional, cell-based. The conditions noted are these: dose 0-5 µM. In a few lines:
as §5

In data set [19] the test system is T-24. Briefly: Down-regulation of VEGFR-2 mRNA expression in human T24 cells at 7.5 uM measured in presence of 25 uM apatinib by RT-PCR analysis. In kind it is functional, cell-based.
Data set [20] is described as follows: Cmax in Sprague-Dawley rat at 6 mg/kg, IG measured HPLC analysis. The settings on record: in vivo, po. The class given is ADME, organism-based. Also noted: dose 6 mg/kg, route ig.
For data set [21], the system named is T-24. Briefly: Up-regulation of RIPK2 expression in human T24 cells at 7.5 to 10 uM measured after 16 hrs by Western blot analysis. The class given is functional, cell-based. The settings on record: dose 7.5-10 µM.
Data set [22] concerns T-24. Nature of the data set: Down-regulation of VEGFR-1 mRNA expression in human T24 cells at 7.5 uM measured in presence of 25 uM apatinib by RT-PCR analysis. The class given is functional, cell-based.
For data set [23], the system named is T-24. Nature of the data set: Induction of necroptosis in human T24 cells assessed as necrotic cells at 7.5 to 12.5 uM measured after 16 hrs by flow cytometry analysis. The class given is functional, cell-based. The conditions noted are these: dose 7.5-12.5 µM. In outline:
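T24 cells in 60 mm dishes treated at 37 °C for 16 h with or without Nec-1 (60 μM). Washed thrice in PBS, then stained with Annexin V-FITC/PI for 15 min at room temperature in the dark. Flow cytometry, ≥1 × 10^4 events. Necrotic fraction taken as Annexin−/PI+. Done in triplicate.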

Data set [24] is described as follows: MRT (0 to 48 hrs) in Sprague-Dawley rat at 12 mg/kg, IG measured HPLC analysis. In kind it is ADME, organism-based. The conditions noted are these: in vivo, po. In outline:
as §1

The source made the active and inactive calls. The calls are words filed in the database; no cut-off is given here.

On to `O=C(Nc1ccc(C(F)(F)F)cc1)Nc1cccc(CNc2nccnc2Cl)c1`, for which the outcome in data set [1], in data set [4], in data set [5], in [6], in [8] and in data set [9] was Active. Further, the outcome in [11], in data set [15], in [16], in data set [17], in data set [18] and in data set [19] was Active. Moreover, the outcome in data set [21], in data set [22] and in [23] was Active. Besides, the time to peak (Tmax) in data set [2] was determined as 12.4 h. The compound also registered a Ka in [3] of 0.098 h⁻¹. Moreover, the Activity in [7] stood at 9.01%. The IC50 in data set [10] was found to be 9.18 µM. The viability at 10 µM in data set [12] was found to be 38%. In data set [13], the viability at 12.5 µM came to 24.8%. Moreover, the SI in data set [14] was 6.56. The same compound displayed a Cmax in [20] of 1190 ng/mL. This compound also had an MRT last in data set [24] of 10.3 h.

Source of the values: ChEMBL document CHEMBL5104108, “Concise synthesis and biological activity evaluation of novel pyrazinyl-aryl urea derivatives against several cancer cell lines, which can especially induce T24 apoptotic and necroptotic cell death” (RSC Med Chem, 2022).
